Experimental findings from ChEMBL document CHEMBL4715702, “Overcoming multidrug resistance by targeting mitochondria with NO-donating doxorubicins” (Bioorg Med Chem, 2016) are described below.

Usually half-life stands for the time in which the quantity being followed falls by half.

Calls of active or inactive are those of the source. The rule behind the calls is not given here.

Data set [1] is described as follows: Prodrug release in human HT-29 cells assessed as increase in NO level by measuring nitrite release at 5 uM incubated for 24 hrs by spectrophotometric analysis. The class given is ADME, cell-based. As to conditions: ht-29, 24 h. In short, it runs like this: (§1)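 After 24 h culture with 5 µmol/L compound, medium mixed 1:1 with Griess reagent, 10 min 37°C in dark, absorbance 540 nm. Cell-free blank subtracted; nitrite expressed as nmol/mg cell protein. HT29/dx maintained in 200 nmol/L DOXO. Triplicate, mean ± SD (n = 3).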

Data set [2] is described as follows: Prodrug release in doxorubicin-resistant human HT-29 cells assessed as increase in NO level by measuring nitrite release at 5 uM incubated for 24 hrs by spectrophotometric analysis. Conditions: ht-29, 24 h. The class given is ADME, cell-based. In outline: as §1
In data set [3] the test system is HT-29. The experiment in a line: Cytotoxicity against doxorubicin-resistant human HT-29 cells assessed as LDH release at 5 uM incubated for 24 hrs. The class given is functional, cell-based. In short, it runs like this: (§2)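 Extracellular medium spun 12,000 × g 5 min; cells detached, sonicated in 82.3 mmol/L triethanolamine phosphate-HCl pH 7.6. LDH activity read in medium and lysate at 340 nm over 6 min, as µmol NADH oxidized/min/dish; extracellular LDH given as % of total dish activity. Compounds from DMSO stock, 5 µM final, 1% DMSO; controls 1% DMSO. Triplicate, mean ± SD.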
(In general: Release of lactate dehydrogenase indicates damage to the cell membrane.)

The subject of data set [4] is HT-29. The experiment in a line: Cytotoxicity against human HT-29 cells assessed as LDH release at 5 uM incubated for 24 hrs. The class given is functional, cell-based. In outline:
as §2

Data set [5] can be described thus: Stability of the compound assessed as human serum esterase-mediated compound hydrolysis by measuring half life at 100 uM by RP-HPLC analysis. It is filed as ADME, cell-free. In outline:
(§3)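 Compound from 10 mM DMSO stock added to human male AB serum preheated to 37 °C, 100 µM final, incubated at 37 ± 0.5 °C. Aliquots deproteinized with acetonitrile/0.1% HCOOH, centrifuged, filtered. Parent and degradation products quantified by RP-HPLC (234 and 480 nm) against 1–100 µM calibration. At least triplicate.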

The subject of data set [6] is HT-29. Briefly: Induction of apoptosis in doxorubicin-resistant human HT29 cells assessed as activation of caspase 3 using DEVD-AMC substrate at 5 uM incubated for 24 hrs by fluorescence based assay. It is filed as functional, cell-based. In outline: (§4)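 Cells 24 h in 5 µmol/L compound or fresh medium, lysed in HEPES/KOH buffer pH 7.5. 20 µg lysate incubated 1 h at 37°C with 20 µmol/L LEHD-AMC (caspase 9) or DEVD-AMC (caspase 3) in HEPES/CHAPS/sucrose/DTT buffer pH 7.5. Stopped with ice-cold 0.1% TCA; AMC fluorescence ex 380/em 460 nm, converted to nmol AMC/µg protein via AMC standards. Triplicate.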

In data set [7] the test system is HT-29. The experiment in a line: Induction of apoptosis in human HT29 cells assessed as activation of caspase 3 using DEVD-AMC substrate at 5 uM incubated for 24 hrs by fluorescence based assay. The class given is functional, cell-based. In outline: as §4
Data set [8] relates to HT-29. The experiment in a line: Induction of apoptosis in doxorubicin-resistant human HT29 cells assessed as activation of caspase 9 using LEHD-AMC substrate at 5 uM incubated for 24 hrs by fluorescence based assay. The class given is functional, cell-based. In outline:
as §4

For data set [9], the system named is HT-29. The experiment in a line: Induction of apoptosis in human HT29 cells assessed as activation of caspase 9 using LEHD-AMC substrate at 5 uM incubated for 24 hrs by fluorescence based assay. It is filed as functional, cell-based. In short, it runs like this: as §4
The next data set has as its system H9c2. Briefly: Cardiotoxicity against rat H9c2 cells assessed as LDH release at 5 uM incubated for 24 hrs. It is filed as toxicity, cell-based. As to conditions: h9c2, 24 h. In outline:
as §2

Data set [10] relates to HT-29. The experiment in a line: Upregulation of iNOS protein expression in human HT-29 cells. The class given is functional, cell-based. In outline: (§5)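 HT29 and HT29/dx cells incubated 24 h with compound or fresh medium; lysed in MLB buffer pH 7.5, sonicated, centrifuged 13,000 x g 10 min 4°C; iNOS detected in whole-cell lysate by Western blotting.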
In data set [11] the test system is HT-29. The experiment in a line: Upregulation of iNOS protein expression in doxorubicin-resistant human HT-29 cells. The class given is functional, cell-based. In short, it runs like this:
as §5

Data set [12] in a line: Stability of the compound assessed as human serum esterase-mediated compound hydrolysis by measuring parent compound remaining at 100 uM measured after 24 hrs by RP-HPLC analysis. It is filed as ADME, cell-free. Conditions: read-out: Stabilty. In short, it runs like this:
as §3

A short description of data set [13]: Prodrug release in doxorubicin-resistant human HT-29 cells assessed as increase in NO level by measuring induction of P-glycoprotein nitration in plasma membrane at 5 uM incubated for 24 hrs by western blot analysis. It is filed as cell membranes, Cell membrane. Conditions: ht-29, 24 h. In short, it runs like this: (§6)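 Cells 24 h with 5 µmol/L compound. Plasma-membrane proteins isolated by surface biotinylation, 50 µg run on SDS-PAGE, probed for Pgp with pancadherin loading control; nitration detected by Western blot, peroxidase secondary and chemiluminescence. Representative of three experiments.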
Background: In western blotting, separated proteins are transferred to a membrane and probed.

A short description of data set [14]: Prodrug release in human HT-29 cells assessed as increase in NO level by measuring induction of P-glycoprotein nitration in plasma membrane at 5 uM incubated for 24 hrs by western blot analysis. The class given is cell membranes, Cell membrane. As to conditions: ht-29, 24 h. In outline:
as §6

A short description of data set [15]: Prodrug release in human HT-29 cells assessed as increase in NO level by measuring plasma membrane associated MRP1/BCRP nitration mediated drug uptake at 5 uM incubated for 24 hrs by spectrofluorometric analysis. It is filed as ADME, cell membranes. As to conditions: ht-29, 24 h. In outline: (§7)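 Cells 24 h with 5 µmol/L compound; DOXO in whole-cell lysates measured fluorimetrically (ex 475/em 553 nm), cell-free blank subtracted, converted to nmol DOXO/mg protein by calibration curve. Triplicate, mean ± SD.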

The nature of data set [16]: Prodrug release in doxorubicin-resistant human HT-29 cells assessed as increase in NO level by measuring plasma membrane associated MRP1/BCRP nitration mediated drug uptake at 5 uM incubated for 24 hrs by spectrofluorometric analysis. It is filed as ADME, cell membranes. As to conditions: ht-29, 24 h. In short, it runs like this:
as §7

A short description of data set [17]: Prodrug release in human HT-29 cells assessed as increase in NO level by measuring mitochondria associated MRP1/BCRP/P-gp nitration mediated drug uptake at 5 uM incubated for 24 hrs by spectrofluorometric analysis. Conditions: ht-29, 24 h. It is filed as ADME. In outline:
(§8)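 Cells 24 h with 5 µmol/L compound; mitochondrial fractions isolated (porin check by immunoblot), DOXO measured fluorimetrically (ex 475/em 553 nm) with blank subtraction and calibration curve; expressed as nmol DOXO/mg mitochondrial protein. Triplicate, mean ± SD.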

Data set [18] in a line: Prodrug release in doxorubicin-resistant human HT-29 cells assessed as increase in NO level by measuring mitochondria associated MRP1/BCRP/P-gp nitration mediated drug uptake at 5 uM incubated for 24 hrs by spectrofluorometric analysis. The class given is ADME. Conditions: ht-29, 24 h. In short, it runs like this:
as §8

Data set [19] can be described thus: Prodrug release in human HT-29 cells assessed as increase in NO level by measuring induction of P-glycoprotein nitration in mitochondria at 5 uM incubated for 24 hrs by western blot analysis. Conditions: ht-29, 24 h. In outline:
(§9)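 Cells 24 h with 5 µmol/L compound. Mitochondrial extracts, 10 µg protein, run on SDS-PAGE and probed for Pgp, porin as loading control; nitration detected by Western blot with peroxidase secondary and chemiluminescence. Representative of three experiments.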

A short description of data set [20]: Prodrug release in doxrubicin-resistant human HT-29 cells assessed as increase in NO level by measuring induction of P-glycoprotein nitration in mitochondria at 5 uM incubated for 24 hrs by western blot analysis. As to conditions: ht-29, 24 h. In short, it runs like this: as §9

As to `COc1cccc2c1C(=O)c1c(O)c3c(c(O)c1C2=O)C[C@@](O)(C(=O)COC(=O)c1ccc(Oc2no[n+]([O-])c2S(=O)(=O)c2ccccc2)cc1)C[C@@H]3O[C@H]1C[C@H](N)[C@H](O)[C@H](C)O1.Cl`, the Drug metabolism result in data set [1] and in data set [2] was “Metabolite_Detected” in each case. The result in the data set on HT-29 [3], with HT-29 [4], with HT-29 [6], with HT-29 [7], in the data set on HT-29 [8] and in the data set on HT-29 [9] was Active. Further, the result in the data set on HT-29 [10] and in the data set on HT-29 [11] was Active. Moreover, in [5], the half-life at 100 µM was > 24 h. Besides, in the data set on H9c2, the Activity entry is on record as “Non-Toxic”. Moreover, in data set [12], the remaining at 24 h, 100 µM came to 73.5%.

As for `COc1cccc2c1C(=O)c1c(O)c3c(c(O)c1C2=O)C[C@@](O)(C(=O)COC(=O)C(C)(C)CO[N+](=O)[O-])C[C@@H]3O[C@H]1C[C@H](N)[C@H](O)[C@H](C)O1.Cl`, the Activity result is “Not Active” in data set [13]; “Not Active” in data set [14]; “Non-Toxic” in the data set with H9c2; “Active” in data set [19]; “Active” in [20]. Besides, the Drug metabolism entry in [1] and in [2] was “Metabolite_Detected” each time. The Drug uptake result in [15], in data set [16], in data set [17] and in data set [18] was “Active” throughout. Moreover, the result with HT-29 [3], with HT-29 [4], in the data set with HT-29 [6], in the data set on HT-29 [7], in the data set with HT-29 [8] and in the data set on HT-29 [9] was Active. The result in the data set with HT-29 [10] and in the data set on HT-29 [11] was Active. The half-life at 100 µM in data set [5] was 21.7 h.
